Experiments:
Beta-secretase 1 = Beta-secretase 1 (Homo sapiens, UniProt P56817); experiment: Inhibition of BACE1 (unknown origin) expressed in baculovirus expression system using Rh-EVNLDAEFK-Quencher as substrate after 90 mins by FRET assay
[1] = Cytotoxicity against mouse Neuro2a cells expressing APP Swedish mutant assessed as cell viability at 5 uM after 24 hrs by MTT assay relative to control; assay type: cell-based, N2a; settings: read-out: Activity
In short: (§1)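 N2a-APPswe cells seeded at 2 × 10⁵ cells/ml (8 × 10⁴/well), grown overnight at 37 °C, then dosed as in the Aβ assay (DMSO diluted in medium, final DMSO under 0.5%). MTT 0.5 mg/ml added for 4 h at 37 °C, formazan dissolved in DMSO, read at 570 nm with 655 nm background. Viability given as percent of untreated control. Average of 3–4 experiments ± SEM.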

[2] = Cytotoxicity against mouse Neuro2a cells expressing APP Swedish mutant assessed as cell viability at 10 uM after 24 hrs by MTT assay relative to control; assay type: cell-based, N2a; settings: read-out: Activity; in short: as §1
[3] = target: Beta-secretase 1 (Mus musculus) (UniProt P56818); experiment: Inhibition of BACE1 in mouse Neuro2a cells expressing APP Swedish mutant assessed as inhibition of amyloid beta (1 to 40) production at 5 uM after 24 hrs by sandwich ELISA relative to control; assay type: cell-based
In short: (§2)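 N2a-APPswe cells seeded at 2 × 10⁵ cells/ml and incubated overnight at 37 °C. Medium replaced, compound in growth medium added (DMSO under 0.5%), incubated 24 h. Conditioned medium collected with 0.1 mM PMSF. Human Aβ1–40 measured by colorimetric sandwich ELISA at 450 nm. Percent inhibition relative to untreated cells, 2–3 experiments ± SEM.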

[4] = target: Beta-secretase 1 (Mus musculus) (UniProt P56818); experiment: Inhibition of BACE1 in mouse Neuro2a cells expressing APP Swedish mutant assessed as inhibition of amyloid beta (1 to 40) production at 10 uM after 24 hrs by sandwich ELISA relative to control; assay type: cell-based; in short: as §2

Sequence of Beta-secretase 1 (P56817 whole entry): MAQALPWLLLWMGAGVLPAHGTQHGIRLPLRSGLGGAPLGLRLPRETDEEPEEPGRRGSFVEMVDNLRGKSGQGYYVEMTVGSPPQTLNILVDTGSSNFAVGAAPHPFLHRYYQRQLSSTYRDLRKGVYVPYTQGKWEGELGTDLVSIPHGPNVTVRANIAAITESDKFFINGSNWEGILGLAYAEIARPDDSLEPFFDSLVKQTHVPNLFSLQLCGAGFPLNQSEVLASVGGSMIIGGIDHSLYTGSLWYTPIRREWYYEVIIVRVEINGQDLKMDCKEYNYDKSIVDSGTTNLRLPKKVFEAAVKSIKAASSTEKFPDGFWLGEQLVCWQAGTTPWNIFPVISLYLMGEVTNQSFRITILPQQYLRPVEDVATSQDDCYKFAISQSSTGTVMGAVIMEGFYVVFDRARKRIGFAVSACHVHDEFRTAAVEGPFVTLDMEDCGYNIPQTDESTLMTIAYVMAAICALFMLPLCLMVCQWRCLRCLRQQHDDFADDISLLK
Sequence of Beta-secretase 1 (Mus musculus) (P56818 whole entry): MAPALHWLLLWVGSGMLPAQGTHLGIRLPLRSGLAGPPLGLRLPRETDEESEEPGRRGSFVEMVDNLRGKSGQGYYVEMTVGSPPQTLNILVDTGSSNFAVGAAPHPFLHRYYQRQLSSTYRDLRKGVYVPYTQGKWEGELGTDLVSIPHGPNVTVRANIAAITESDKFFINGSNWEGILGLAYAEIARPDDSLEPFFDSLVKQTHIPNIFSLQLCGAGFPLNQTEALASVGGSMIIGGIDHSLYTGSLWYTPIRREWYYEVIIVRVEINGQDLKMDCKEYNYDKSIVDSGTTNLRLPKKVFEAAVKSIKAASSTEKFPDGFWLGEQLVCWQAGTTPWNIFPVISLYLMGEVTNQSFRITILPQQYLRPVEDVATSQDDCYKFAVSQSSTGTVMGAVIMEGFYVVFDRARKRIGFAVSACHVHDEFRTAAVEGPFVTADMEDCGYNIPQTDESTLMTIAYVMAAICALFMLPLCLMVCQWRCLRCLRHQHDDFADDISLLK

| IC50 (Beta-secretase 1) [µM] | inhibition [3] [%] | inhibition [4] [%] | Structure (SMILES) | viability at 24 h, 5 µM [1] [%] | viability at 24 h, 10 µM [2] [%] |
| --- | --- | --- | --- | --- | --- |
| 0.928 | 37.8 | 57.6 | O=C(Nc1cc(Br)ccc1N1CCN(CCc2cc3ccccc3[nH]2)CC1)c1cc2ccccc2o/c1=N\c1ccccc1 | 105 | 111 |
| 0.098 | 13.6 | 39.4 | O=C(Nc1cc(Br)ccc1N1CCN(CCN2C(=O)c3ccccc3C2=O)CC1)c1cc2ccccc2o/c1=N\c1ccccc1 | 108 | 96.5 |
| 0.854 | – | – | O=C(Nc1cc(Br)ccc1N1CCN(CCCCN2C(=O)c3ccccc3C2=O)CC1)c1cc2ccccc2o/c1=N\c1ccccc1 | – | – |
| > 10 | – | – | COc1cccc2cc(C(=O)Nc3cc(Br)ccc3N3CCN(Cc4ccccc4)CC3)/c(=N/c3ccccc3)oc12 | – | – |
| 25.7 | – | – | COc1ccccc1C(=O)N1CCN(c2ccc(Br)cc2NC(=O)c2cc3ccccc3o/c2=N\c2ccccc2)CC1 | – | – |
| 0.578 | – | 22.9 | COc1ccc(CN2CCN(c3ccc(Br)cc3NC(=O)c3cc4ccccc4o/c3=N\c3ccccc3)CC2)cc1 | 101 | 98.3 |
| > 10 | – | – | O=C(Nc1cc(Br)ccc1N1CCN(C(=O)c2cccc(Cl)c2)CC1)c1cc2ccccc2o/c1=N\c1ccccc1 | – | – |
| 0.503 | 60.9 | 64.7 | O=C(Nc1cc(Br)ccc1N1CCN(Cc2ccccc2)CC1)c1cc2ccccc2o/c1=N\c1ccccc1 | 102 | 95 |
| 0.849 | 41.3 | 48.2 | O=C(Nc1cc(Br)ccc1N1CCN(CCO)CC1)c1cc2ccccc2o/c1=N\c1ccccc1 | 105 | 101 |
| 0.119 | – | 51.8 | N#Cc1cccc(CN2CCN(c3ccc(Br)cc3NC(=O)c3cc4ccccc4o/c3=N\c3ccccc3)CC2)c1 | 91.2 | 88.7 |
| 0.326 | 44.3 | – | O=C(Nc1cc(Br)ccc1N1CCN(CCCN2C(=O)c3ccccc3C2=O)CC1)c1cc2ccccc2o/c1=N\c1ccccc1 | 101 | – |
| > 10 | – | – | N#CCCCN1CCN(c2ccc(Br)cc2NC(=O)c2cc3ccccc3o/c2=N\c2ccccc2)CC1 | – | – |

The remaining lines, values behind:

| Structure (SMILES) | IC50 (Beta-secretase 1) [µM] | inhibition [3] [%] | inhibition [4] [%] | viability at 24 h, 5 µM [1] [%] | viability at 24 h, 10 µM [2] [%] |
| --- | --- | --- | --- | --- | --- |
| CC(C)(C)OC(=O)N1CCN(c2ccc(Br)cc2NC(=O)c2cc3ccccc3o/c2=N\c2ccccc2)CC1 | 9.81 | – | – | – | – |
| O=C(Nc1cc(Br)ccc1N1CCN(C(=O)c2cccc([N+](=O)[O-])c2)CC1)c1cc2ccccc2o/c1=N\c1ccccc1 | 26.4 | – | – | – | – |
| N=c1oc2ccccc2cc1C(=O)Nc1cc(Br)ccc1N1CCN(Cc2ccccc2)CC1 | 1.22 | 26.4 | 58.3 | 99.7 | 98.9 |
| O=C(Nc1cc(Br)ccc1N1CCN(C(=O)c2cccs2)CC1)c1cc2ccccc2o/c1=N\c1ccccc1 | 3.55 | – | – | – | – |
| COc1cccc2cc(C(=O)Nc3cc(Br)ccc3N3CCN(Cc4ccccc4)CC3)c(=N)oc12 | > 10 | – | – | – | – |
| CC(C)(C)OC(=O)N1CCN(c2ccc(Br)cc2NC(=O)c2cc3ccccc3oc2=N)CC1 | > 10 | – | – | – | – |
| COc1ccc(C(=O)N2CCN(c3ccc(Br)cc3NC(=O)c3cc4ccccc4o/c3=N\c3ccccc3)CC2)cc1 | > 10 | – | – | – | – |
| O=C(Nc1cc(Br)ccc1N1CCN(C(=O)c2ccco2)CC1)c1cc2ccccc2o/c1=N\c1ccccc1 | 0.741 | 53.1 | 65.8 | 93 | 95.4 |
| O=C(Nc1cc(Br)ccc1N1CCNCC1)c1cc2ccccc2o/c1=N\c1ccccc1 | 9.27 | – | – | – | – |
| CC(C)C[C@H](NC(=O)[C@H](CC(N)=O)NC(=O)[C@@H](NC(=O)[C@@H](N)CCC(=O)O)C(C)C)[C@@H](O)CC(C)C(=O)N[C@@H](C)C(=O)N[C@@H](CCC(=O)O)C(=O)N[C@@H](Cc1ccccc1)C(=O)O (single isomer, unassigned) | – | – | – | < 70 | < 70 |

— ChEMBL document CHEMBL2346537, “Phenylimino-2H-chromen-3-carboxamide derivatives as novel small molecule inhibitors of β-secretase (BACE1)” (Bioorg Med Chem, 2013)
